Source: PubChem
MBD2 inh: inhibitors of human MBD2 binding to methylated oligonucleotide; inhibition, % at 4.4 µM; TR-FRET; hit rate 0.31% among 370,000; Q9UBB5; in the data active means inhibition above about 13%
LEDGF integ inh: blocks HIV-1 LEDGF/p75-dependent DNA integration. TR-FRET IN-LEDGF/p75 DNA integration, Eu/Cy5. inhibition, % at 3.7 µM. hit rate 0.64% among 370,000;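 active means inhibition above the screen-wide mean plus 3 SD, cut at about 13% in these data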;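 further: signal is the Cy5 over europium emission ratio at 671 and 618 nm; 0% = plate median of compound wells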
TDP2 absorb: TDP2 (human) inhibition, absorbance primary screen. hit rate 0.34% among 370,000. O95551. recombinant TDP2, T5PNP hydrolysis, p-nitrophenol absorbance 415 nm. AID 720702. inhibition, % at 12.8 µM;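 active means inhibition above the mean of all tested compounds plus 3 SD, set per campaign, cut at about 25% in these data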;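 further: 0% = DMSO with enzyme and 100% = buffer with substrate but no TDP2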
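System: recombinant human TDP2 / Amount: 120 nM TDP2 per well / Also added: 5 mM T5PNP chromogenic substrate / Doses: 12.8 µM single point, 1% DMSO / Incubation: 2 h at 37 °C / Detection: p-Nitrophenol epi absorbance / Evaluation: % inhibition relative to enzyme-containing and enzyme-free wells / Repeats: singlicate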
Rin1-Abl PPI inh: inhibitors of human Rin1-Abl protein interaction. P00519+Q13671. TR-FRET Rin1/Abl binding, biochemical. inhibition, % at 7.35 µM. hit rate 0.4% among 360,000; in the data active means inhibition above about 5%, passing the limit was not always enough
UHRF1 MBD2 ctr: blocks human UHRF1 binding to methylated DNA. UHRF1 binding to methylated oligo, TR-FRET. inhibition, % at 4.4 µM. hit rate 0.75% among 370,000. AID 687016; in the data active means inhibition above about 21%;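 further: UHRF1 SRA domain binding a hemimethylated CpG hairpin DNA probe; 0% = median of test compound wells and 100% = reference inhibitor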
TDP2 confirm: human TDP2 inhibition, confirmation | AID 743263 | hit rate 22% among 1,100 | inhibition, % at 12.8 µM | recombinant human TDP2, absorbance read-out | shares compounds with TDP2 absorb; in the data active means inhibition above about 25%;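 further: 0% = vehicle with enzyme and 100% = no enzyme buffer only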
Starred values were filed as active, the others as inactive; nt = no result shown; ! = not confirmed by another sample. Compounds with a hit are over-represented: about 1.9% of the library has one in this group of screens.

SMILES	MBD2 inh	LEDGF integ inh	TDP2 absorb	Rin1-Abl PPI inh	UHRF1 MBD2 ctr	TDP2 confirm
CCOc1ccc(NC2=CC(=O)C(=O)c3ccccc32)cc1	-26	23*	32*	-10	-8	40*
Cc1ccc(C=Nn2c(-c3n[nH]c4c3CCC4)n[nH]c2=S)s1	7	-3	-11	nt	3	nt
CC(C)NCC(O)c1ccc(NS(C)(=O)=O)cc1 (configuration not stated)	2	2	7	1	-2	nt
Cc1ccc(S(=O)(=O)NN=C2CC(C)(C)OC2(C)C)cc1	0	-5	6	1	0	nt
Cc1ccc(C(=O)C2CCN(CC(=O)NC(C)C)CC2)cc1	-2	3	8	nt	6	nt
NC(=O)CSc1nc2ccccc2c(=O)n1Cc1ccccc1	0	6	2	-3	2	nt
CC(C)(C)OC(=O)N1CCC2CCN(S(C)(=O)=O)CC21 (configuration not stated)	7	-2	8	nt	1	nt
CC(C)c1ccc(NC(=O)/C(C#N)=C/c2ccncc2)cc1	2	1	24*	-2	0	5
COc1ccc(CCNCC(=O)Nc2ccc(C)c(S(=O)(=O)N(C)C)c2)cc1OC	5	0	32*	0	4	9
Cc1ccccc1NC1=C/C(=N\S(=O)(=O)c2cccs2)c2ccccc2C1=O	-5	47*	62*	-1	-2	75*
O=C(Nc1ccc2c(c1)CCCN2C(=O)c1cccs1)c1ccccc1	2	-1	7	0	-3	nt
Cn1c(SCC(=O)Nc2ccc3[nH]c(=O)[nH]c3c2)nnc1-c1ccc(F)cc1	-1	0	29*	-1	-1	1
C#CCNC(=O)C[C@@H]1C(=O)N2CCCC3=C2[C@@]1(C(=O)OC)CCCC3	0	0	9	nt	-1	nt
O=C(CCn1c(=O)oc2ccc(Cl)cc21)N1CCN(c2ccccc2)CC1	-3	-1	25*	-1	-1	-1
O=C(OCc1cn([C@H]2C[C@H](c3ccccc3)N(CC3CCCCC3)C[C@@H]2O)nn1)c1ccccc1	-1	4	2	-2	0	nt
Cc1ccc(NC(=O)Cc2nnc(SCC(=O)Nc3nncs3)n2C)c(C)c1	-2	0	29*	0	1	2
CC(C)N(Cc1ccccc1)C(=S)NC(=O)C1(C)CC1(Cl)Cl (configuration not stated)	0	6	25*	-1	-3	5
CC1=NN(c2ccc(C)c(C)c2)C(=O)/C1=C/c1ccc2c(c1)n(C)c(=O)n2C	-4	0	53*	4	3	31*
CCC(CO)Oc1cc(NC(=O)c2cccc(OC)c2)c2ncn(C(C)C)c2c1 (configuration not stated)	7	10	26*	6	15	31*
CCN1CCN(C2=C(NS(=O)(=O)c3ccc(C)cc3)C(=O)c3ccccc3C2=O)CC1	-19	5	25*	-11	-13	13
CCC(C)NC(=O)Cn1cnc2sc(C)c(S(=O)(=O)N3CCCCC3)c2c1=O (configuration not stated)	-3	-2	-3	-1	0	nt
COc1ccc(CCNCCC(=O)Nc2c(C)cc(C)cc2C)cc1OC	-3	-1	-5	0	-2	nt
O=C1NC(=O)C(=Cc2ccccc2[N+](=O)[O-])S1	-14	0	25*	-1	-13	44*
COc1ccc(NC(=O)CSc2nnc(-c3cc(C)[nH]n3)n2N)cc1	5	-2	-2	1	1	nt
O=[N+]([O-])c1ccccc1/C=C/C1Nc2cccc3cccc(c23)N1	3	0	-2	nt	-1	nt
SMILES	MBD2 inh	LEDGF integ inh	TDP2 absorb	Rin1-Abl PPI inh	UHRF1 MBD2 ctr	TDP2 confirm
CCN(CC)c1cc(Cl)c2nonc2c1N	-3	-3	33*	-1	-9	9
Oc1ccc(NC(=S)Nc2ccccc2)cc1	-8	1	25*!	1	-5	-4
Cn1c(=O)c2c(nc(OCc3cccnc3)n2Cc2c(F)cccc2Cl)n(C)c1=O	0	1	-7	3	0	nt
Cc1cc(OC(=O)c2ccccc2)n(CCC#N)n1	0	13	50*	-2	5	11
CCN1CCN(CCOCCOc2ccccc2)CC1	-3	0	28*	0	-1	11
Nc1c(C(=O)OCC(=O)Nc2ccccc2Br)[nH]c(=O)[nH]c1=O	1	1	7	-1	-9	nt
CC1=NN(c2ccc(N)cc2)C(=O)C1	-6	2	38*	5	-1	19
